Measured values: ChEMBL document CHEMBL4414574, “Structure-Based Discovery and Development of a Series of Potent and Selective Bromodomain and Extra-Terminal Protein Inhibitors” (J Med Chem, 2019)
The source made the active and inactive calls. The calls are words filed in the database; no cut-off is given here.

Tests used:
[1] = Tmax in ICR mouse plasma at 50 mg/kg, po administered via gavage measured after 0.25 to 24 hrs by UPLC/MS analysis; format: ADME, organism-based
In short: (§1)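 Male ICR mice dosed orally at 50 mg/kg in 1% DMSO/0.5% HPMC; drug measured in plasma and brain.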

[2] = target: T1, Bromodomain-containing protein 4 (Homo sapiens, UniProt O60885); test: Binding affinity to human partial length BRD4 bromodomain 2 long isoform (K333 to E460 residues) expressed in Escherichia coli BL21 cells assessed as residual binding level at 1 uM measured after 1 hr by quantitative PCR based BROMOscan assay relative to control
In short: (§2)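 A BROMOScan competition-binding panel of 32 bromodomains was run at a single 1 μM compound concentration. Results are primary-screen 'Percent Control', where lower values indicate stronger binding.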

[3] = AUC (0 to infinity) in rat brain at 50 mg/kg, po; format: ADME, organism-based; set-up: dose 50 mg/kg, time infinity, route oral
In short: (§3)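 Compound was given orally or intravenously in 1% DMSO/0.5% HPMC vehicle. Concentrations in plasma, or in brain where stated, gave Tmax, Cmax, T1/2, AUC0-t and AUC0-inf.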

[4] = AUC (0 to t) in ICR mouse plasma at 50 mg/kg, po administered via gavage measured after 0.25 to 24 hrs by UPLC/MS analysis; format: ADME, organism-based; set-up: time lower 0.25 hr, dose 50 mg/kg, time upper 24 hr, route oral
In short: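 Male ICR mice were dosed orally in 1% DMSO/0.5% HPMC vehicle. Plasma (and brain, where stated) concentrations gave Tmax, Cmax, T1/2, AUC0-t and AUC0-inf.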

MV4-11 [5] = test: Induction of apoptosis in human MV4-11 cells assessed as reduction in BIM level after 24 hrs by Western blot analysis; format: functional, cell-based
In short: (§4)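 MV4-11 cells exposed to compound at the indicated doses for 24 h; lysates probed by Western blotting for the target protein, with GAPDH as loading control.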

Hep 3B2 = test: Antiproliferative activity against human Hep3B cells after 72 hrs by CCK8 or SRB assay; format: functional, cell-based
Cytochrome P450 2C19 = Cytochrome P450 2C19 (Homo sapiens, UniProt P33261); test: Time-dependent inhibition of CYP2C19 in human liver microsomes at 10 uM using mephenytoin as substrate preincubated up to 30 mins followed by NADPH generating system addition and measured after 10 mins; format: ADME
In short: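 Human liver microsomes 0.2 mg/mL, 100 mM phosphate pH 7.4, 10 μM test compound, preincubated 0, 5, 10 and 30 min at 37 °C; then NADPH plus probe cocktail (5 μM midazolam, 50 μM testosterone, 5 μM dextromethorphan, 10 μM diclofenac, 50 μM phenacetin, 50 μM S-(+)-mephenytoin) added; 10 min reaction; kobs in units of 10^-4/min.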

[6] = AUC (0 to infinity) in rat plasma at 10 mg/kg, po; format: ADME, organism-based; set-up: dose 10 mg/kg, route oral, time infinity; in short: as §3
[7] = target: T1, Bromodomain-containing protein 4; test: Inhibition of BRD4 bromodomain 1 (unknown origin)
In short: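 BRD4 BD1 (His6-tagged, E. coli BL21(DE3)-expressed, Ni-NTA purified) at 10 nM with 5 nM FITC-labelled (+)-JQ1 tracer; 50 mM HEPES pH 7.4, 150 mM NaCl, 0.5 mM CHAPS, DMSO 2‰ final; graded inhibitor; 4 h dark equilibration at room temperature; fluorescence anisotropy read (ex 485/em 530 nm). IC50 from two independent experiments in duplicate, mean ± SEM.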

[8] = Toxicity in Balb/c nude mouse xenografted with human MV4-11 cells assessed as effect on mouse survival at 10 to 50 mg/kg, administered once daily; format: organism-based; settings: in vivo
Peregrin (Homo sapiens) = Peregrin (Homo sapiens) (UniProt P55201); test: Binding affinity to human partial length BRPF1 (E627 to G740 residues) expressed in Escherichia coli BL21 cells assessed as residual binding level at 1 uM measured after 1 hr by quantitative PCR based BROMOscan assay relative to control; in short: as §2
[9] = target: Bromodomain-containing protein 2 (Homo sapiens) (UniProt P25440); test: Binding affinity to human partial length BRD2 bromodomain 2 isoform 1 (E348 to D455 residues) expressed in Escherichia coli BL21 cells assessed as residual binding level at 1 uM measured after 1 hr by quantitative PCR based BROMOscan assay relative to control; in short: as §2
[10] = AUC (0 to t) in rat plasma at 50 mg/kg, po; format: ADME, organism-based; in short: as §3
[11] = Cmax in dog plasma at 3 mg/kg, po; format: ADME, organism-based, Canis lupus familiaris; set-up: dose 3 mg/kg, route oral
[12] = target: Bromodomain testis-specific protein (Homo sapiens) (UniProt Q58F21); test: Binding affinity to human partial length BRDT bromodomain 1 (N21 to E137 residues) expressed in Escherichia coli BL21 cells assessed as residual binding level at 1 uM measured after 1 hr by quantitative PCR based BROMOscan assay relative to control; in short: as §2
KG-1 = test: Antiproliferative activity against human KG1 cells after 72 hrs by CCK8 or SRB assay; format: functional, cell-based
MV4-11 [13] = test: Induction of apoptosis in human MV4-11 cells assessed as reduction in BCL-xL level after 24 hrs by Western blot analysis; format: functional, cell-based; in short: as §4
[14] = target: T1, Bromodomain-containing protein 4; test: Binding affinity to human partial length BRD4 bromodomain 1 long isoform (N44 to E168 residues) expressed in Escherichia coli BL21 cells assessed as residual binding level at 1 uM measured after 1 hr by quantitative PCR based BROMOscan assay relative to control; in short: as §2
[15] = Tmax in ICR mouse brain at 50 mg/kg, po administered via gavage measured after 0.25 to 24 hrs by UPLC/MS analysis; format: ADME, organism-based; in short: as §1
[16] = target: Protein polybromo-1 (Homo sapiens) (UniProt Q86U86); test: Binding affinity to human partial length PB1 bromodomain 2 (S178 to E291 residues) expressed in Escherichia coli BL21 cells assessed as residual binding level at 1 uM measured after 1 hr by quantitative PCR based BROMOscan assay relative to control
In short: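 Bromodomain panel screen (32 bromodomains) run at 1 μM single concentration; primary binding reported as 'Percent Control', lower values meaning stronger interaction.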

MV4-11 [17] = test: Induction of apoptosis in human MV4-11 cells assessed as increase in cleaved caspase-8 level after 24 hrs by Western blot analysis; format: functional, cell-based
In short: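 MV4-11 cells exposed to test agent at the indicated doses for 24 h. Lysates immunoblotted for full-length and cleaved caspase-3, -7, -8 and -9, with GAPDH as the loading reference.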

[18] = AUC (0 to t) in dog plasma at 1 mg/kg, iv; format: ADME, organism-based, Canis lupus familiaris; in short: as §3
[19] = Tmax in rat plasma at 10 mg/kg, po; format: ADME, organism-based
In short: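 Oral dosing in 1% DMSO/0.5% HPMC vehicle (dog 3 mg/kg; rat 10 mg/kg); plasma drug levels measured.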

[20] = target: ATPase family AAA domain-containing protein 2 (Homo sapiens) (UniProt Q6PL18); test: Binding affinity to human partial length ATAD2A (Q981 to R1108 residues) expressed in Escherichia coli BL21 cells assessed as residual binding level at 1 uM measured after 1 hr by quantitative PCR based BROMOscan assay relative to control; in short: as §2
[21] = Bioavailability in rat at 3 mg/kg, iv; format: ADME, organism-based; settings: in vivo
NCI-H522 = test: Antiproliferative activity against human NCI-H522 cells after 72 hrs by CCK8 or SRB assay; format: functional, cell-based
HuTu80 = test: Antiproliferative activity against human HuTu 80 cells after 72 hrs by CCK8 or SRB assay; format: functional, cell-based

ATPase family AAA domain-containing protein 2 (Homo sapiens), sequence (Q6PL18 whole entry, the tested form may be a part): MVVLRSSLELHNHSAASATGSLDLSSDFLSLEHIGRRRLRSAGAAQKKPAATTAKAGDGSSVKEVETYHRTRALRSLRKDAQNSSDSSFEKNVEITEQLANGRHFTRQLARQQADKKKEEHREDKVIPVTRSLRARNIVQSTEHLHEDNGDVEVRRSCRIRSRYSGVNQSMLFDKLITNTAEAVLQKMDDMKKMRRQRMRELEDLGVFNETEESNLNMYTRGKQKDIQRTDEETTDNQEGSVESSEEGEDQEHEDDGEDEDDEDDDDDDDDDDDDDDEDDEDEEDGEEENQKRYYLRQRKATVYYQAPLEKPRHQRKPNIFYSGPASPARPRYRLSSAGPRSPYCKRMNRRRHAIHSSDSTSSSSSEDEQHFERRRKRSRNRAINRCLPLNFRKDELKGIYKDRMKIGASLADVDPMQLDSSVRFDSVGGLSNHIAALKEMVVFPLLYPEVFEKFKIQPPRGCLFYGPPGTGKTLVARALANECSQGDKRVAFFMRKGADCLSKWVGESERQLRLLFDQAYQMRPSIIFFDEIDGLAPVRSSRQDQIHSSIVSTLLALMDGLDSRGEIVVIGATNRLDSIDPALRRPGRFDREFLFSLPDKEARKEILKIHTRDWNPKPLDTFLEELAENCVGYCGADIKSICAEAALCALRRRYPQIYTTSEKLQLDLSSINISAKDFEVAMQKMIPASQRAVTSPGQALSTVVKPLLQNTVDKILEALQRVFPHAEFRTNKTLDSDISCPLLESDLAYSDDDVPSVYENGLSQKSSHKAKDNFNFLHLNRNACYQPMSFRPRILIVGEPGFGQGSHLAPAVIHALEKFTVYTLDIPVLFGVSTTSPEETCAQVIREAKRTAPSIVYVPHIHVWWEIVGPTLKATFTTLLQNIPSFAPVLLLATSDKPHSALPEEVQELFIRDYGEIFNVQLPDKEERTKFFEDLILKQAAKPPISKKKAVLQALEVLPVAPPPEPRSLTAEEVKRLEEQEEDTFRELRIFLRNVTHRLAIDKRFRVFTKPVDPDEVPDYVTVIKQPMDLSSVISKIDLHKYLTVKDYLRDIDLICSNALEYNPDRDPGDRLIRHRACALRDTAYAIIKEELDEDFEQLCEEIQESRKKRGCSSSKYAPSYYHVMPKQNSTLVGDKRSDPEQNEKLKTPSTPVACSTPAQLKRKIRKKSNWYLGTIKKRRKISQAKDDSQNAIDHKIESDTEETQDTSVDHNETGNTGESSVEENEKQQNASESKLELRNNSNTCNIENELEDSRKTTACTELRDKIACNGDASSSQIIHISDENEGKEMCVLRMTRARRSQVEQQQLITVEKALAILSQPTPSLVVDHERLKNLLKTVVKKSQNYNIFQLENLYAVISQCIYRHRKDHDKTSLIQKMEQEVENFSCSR
Protein polybromo-1 (Homo sapiens), sequence (Q86U86 whole entry, the tested form may be a part): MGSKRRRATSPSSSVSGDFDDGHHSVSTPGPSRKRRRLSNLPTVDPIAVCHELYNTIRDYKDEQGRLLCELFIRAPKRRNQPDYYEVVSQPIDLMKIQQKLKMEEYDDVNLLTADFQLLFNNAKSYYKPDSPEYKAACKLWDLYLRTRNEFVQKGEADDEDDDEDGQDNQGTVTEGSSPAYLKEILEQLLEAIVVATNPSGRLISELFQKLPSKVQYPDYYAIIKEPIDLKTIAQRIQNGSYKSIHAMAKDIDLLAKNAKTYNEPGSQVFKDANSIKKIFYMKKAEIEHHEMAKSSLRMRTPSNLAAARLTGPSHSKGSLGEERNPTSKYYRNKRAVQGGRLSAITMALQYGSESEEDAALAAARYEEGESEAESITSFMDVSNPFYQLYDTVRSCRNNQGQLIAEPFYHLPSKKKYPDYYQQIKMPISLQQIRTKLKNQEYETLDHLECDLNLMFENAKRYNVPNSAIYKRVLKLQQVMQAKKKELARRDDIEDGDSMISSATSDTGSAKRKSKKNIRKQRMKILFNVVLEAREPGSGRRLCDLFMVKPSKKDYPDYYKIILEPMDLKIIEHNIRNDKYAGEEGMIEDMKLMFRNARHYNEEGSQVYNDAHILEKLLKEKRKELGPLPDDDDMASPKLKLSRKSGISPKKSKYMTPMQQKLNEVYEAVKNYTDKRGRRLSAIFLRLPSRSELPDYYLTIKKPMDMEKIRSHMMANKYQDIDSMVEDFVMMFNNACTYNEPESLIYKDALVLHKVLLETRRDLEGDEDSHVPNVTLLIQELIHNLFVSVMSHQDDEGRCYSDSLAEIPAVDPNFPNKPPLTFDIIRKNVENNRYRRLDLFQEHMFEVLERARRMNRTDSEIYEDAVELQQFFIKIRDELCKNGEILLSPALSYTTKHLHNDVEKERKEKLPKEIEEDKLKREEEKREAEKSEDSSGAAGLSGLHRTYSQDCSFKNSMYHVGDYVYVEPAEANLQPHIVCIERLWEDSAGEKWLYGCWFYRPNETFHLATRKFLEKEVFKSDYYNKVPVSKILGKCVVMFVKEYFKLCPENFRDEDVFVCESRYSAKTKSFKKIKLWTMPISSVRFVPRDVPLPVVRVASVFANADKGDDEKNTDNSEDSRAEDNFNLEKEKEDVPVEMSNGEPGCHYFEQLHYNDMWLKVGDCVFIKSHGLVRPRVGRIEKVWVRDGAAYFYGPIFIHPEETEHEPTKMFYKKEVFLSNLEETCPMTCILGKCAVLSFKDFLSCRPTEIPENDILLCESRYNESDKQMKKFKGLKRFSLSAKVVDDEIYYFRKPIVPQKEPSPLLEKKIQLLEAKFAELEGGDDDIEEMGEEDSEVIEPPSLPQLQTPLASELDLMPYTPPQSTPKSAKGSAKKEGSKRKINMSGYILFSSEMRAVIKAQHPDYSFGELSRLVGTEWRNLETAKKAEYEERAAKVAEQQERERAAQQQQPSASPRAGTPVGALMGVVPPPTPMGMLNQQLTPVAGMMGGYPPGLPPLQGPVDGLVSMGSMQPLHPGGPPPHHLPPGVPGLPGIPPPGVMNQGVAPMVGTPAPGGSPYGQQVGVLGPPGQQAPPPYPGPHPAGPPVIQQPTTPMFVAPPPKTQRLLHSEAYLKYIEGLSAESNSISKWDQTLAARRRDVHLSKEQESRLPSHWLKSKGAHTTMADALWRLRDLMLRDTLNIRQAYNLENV
Peregrin (Homo sapiens), sequence (P55201 whole entry, the tested form may be a part, canonical isoform): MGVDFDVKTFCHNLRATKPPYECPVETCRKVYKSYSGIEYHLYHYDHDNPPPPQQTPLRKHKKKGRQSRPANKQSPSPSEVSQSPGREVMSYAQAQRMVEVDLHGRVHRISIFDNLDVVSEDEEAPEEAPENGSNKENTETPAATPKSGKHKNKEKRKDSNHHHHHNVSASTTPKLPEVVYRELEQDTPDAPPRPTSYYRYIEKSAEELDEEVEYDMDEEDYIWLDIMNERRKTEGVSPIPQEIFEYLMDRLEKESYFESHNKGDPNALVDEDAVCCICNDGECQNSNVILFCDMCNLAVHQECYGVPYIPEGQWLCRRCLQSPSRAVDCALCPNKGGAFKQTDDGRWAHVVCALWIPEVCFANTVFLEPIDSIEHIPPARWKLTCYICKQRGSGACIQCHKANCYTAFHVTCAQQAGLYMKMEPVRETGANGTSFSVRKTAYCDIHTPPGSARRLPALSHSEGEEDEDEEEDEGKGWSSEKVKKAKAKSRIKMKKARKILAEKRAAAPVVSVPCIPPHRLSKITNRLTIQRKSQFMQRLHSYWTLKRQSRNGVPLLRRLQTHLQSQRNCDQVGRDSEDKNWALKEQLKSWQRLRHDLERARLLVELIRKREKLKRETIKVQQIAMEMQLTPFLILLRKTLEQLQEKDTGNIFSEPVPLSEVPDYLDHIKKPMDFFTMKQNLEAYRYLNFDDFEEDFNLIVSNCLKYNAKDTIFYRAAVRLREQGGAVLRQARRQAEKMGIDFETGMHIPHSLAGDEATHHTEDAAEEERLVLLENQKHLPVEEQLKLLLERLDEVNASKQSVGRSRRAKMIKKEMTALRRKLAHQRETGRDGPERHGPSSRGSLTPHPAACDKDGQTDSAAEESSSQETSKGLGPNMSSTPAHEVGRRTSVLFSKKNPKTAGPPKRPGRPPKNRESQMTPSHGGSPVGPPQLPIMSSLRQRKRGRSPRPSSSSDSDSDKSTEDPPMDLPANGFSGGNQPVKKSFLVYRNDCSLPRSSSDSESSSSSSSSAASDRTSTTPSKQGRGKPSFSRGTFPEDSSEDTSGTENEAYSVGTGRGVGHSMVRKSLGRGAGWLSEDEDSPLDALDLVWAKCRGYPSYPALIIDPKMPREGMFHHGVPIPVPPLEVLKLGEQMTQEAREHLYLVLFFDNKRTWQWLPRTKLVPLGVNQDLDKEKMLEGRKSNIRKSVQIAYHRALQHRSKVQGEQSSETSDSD
Bromodomain-containing protein 2 (Homo sapiens), sequence (P25440 whole entry, looked up, the tested form may be a part, canonical isoform): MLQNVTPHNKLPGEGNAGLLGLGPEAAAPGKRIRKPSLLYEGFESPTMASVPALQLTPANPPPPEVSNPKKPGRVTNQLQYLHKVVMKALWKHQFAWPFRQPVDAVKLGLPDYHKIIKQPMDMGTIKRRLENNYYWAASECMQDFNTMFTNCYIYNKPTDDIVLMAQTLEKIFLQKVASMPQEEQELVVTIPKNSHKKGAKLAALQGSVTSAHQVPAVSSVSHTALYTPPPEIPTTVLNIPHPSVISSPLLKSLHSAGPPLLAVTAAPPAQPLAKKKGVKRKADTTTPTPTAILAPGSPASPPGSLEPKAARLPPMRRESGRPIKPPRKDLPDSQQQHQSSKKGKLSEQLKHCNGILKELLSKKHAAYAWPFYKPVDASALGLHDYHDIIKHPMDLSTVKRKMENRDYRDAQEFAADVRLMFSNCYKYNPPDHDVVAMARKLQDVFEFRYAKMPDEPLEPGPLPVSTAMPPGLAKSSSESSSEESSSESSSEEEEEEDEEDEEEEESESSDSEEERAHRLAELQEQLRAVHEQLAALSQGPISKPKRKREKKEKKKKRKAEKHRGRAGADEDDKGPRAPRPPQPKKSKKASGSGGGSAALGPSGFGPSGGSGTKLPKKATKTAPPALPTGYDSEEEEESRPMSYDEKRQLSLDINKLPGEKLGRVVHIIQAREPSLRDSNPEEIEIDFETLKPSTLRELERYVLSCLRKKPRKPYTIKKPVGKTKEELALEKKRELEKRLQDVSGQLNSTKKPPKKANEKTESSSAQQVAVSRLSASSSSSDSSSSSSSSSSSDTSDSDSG

## Cc1ccc(-n2nc(C(=O)N3C[C@@H](C)N[C@@H](C)C3)nc2-c2ccc3c(c2)N(C2CCCC2)[C@H](C)C(=O)N3C)cc1
[1]
  Tmax: 1 h
[2]
  Activity: < 5%
[3]
  AUC(0-inf): 399 ng·h/mL
[4]
  AUC(0-t): 16700 ng·h/mL
MV4-11 [5]
  Activity: Dose-dependent effect
Hep 3B2
  Activity: Active
Cytochrome P450 2C19
  TDI: Not Active
[6]
  AUC(0-inf): 1270 ng·h/mL
[7]
  inhibition: Active
[8]
  Activity: Non-Toxic
Peregrin (Homo sapiens)
  Activity: 70 to 100%
[9]
  Activity: < 5%
[10]
  AUC(0-t): 3820 ng·h/mL
[11]
  Cmax: 216 ng/mL
[12]
  Activity: < 5%
KG-1
  Activity: Active
MV4-11 [13]
  Activity: Dose-dependent effect
[14]
  Activity: < 5%
[15]
  Tmax: 1 h
[16]
  Activity: 70 to 100%
MV4-11 [17]
  Activity: Dose-dependent effect
[18]
  AUC(0-t): 726 ng·h/mL
[19]
  Tmax: 2.3 h
[20]
  Activity: 70 to 100%
[21]
  bioavailability: 18.2%
NCI-H522
  Activity: Active
HuTu80
  Activity: Active
